Assay results from ChEMBL document CHEMBL1124186, “Synthesis and evaluation of tylosin-related macrolides modified at the aldehyde function: a new series of orally effective antibiotics” (1988).
≈ marks a conversion by molar mass, not a printed value.

Assays:
Haemophilus influenzae = test: In vitro antimicrobial activity against Haemophilus influenzae.; format: functional
Staphylococcus aureus = test: In vitro antimicrobial activity against Staphylococcus aureus X1; format: functional
Streptococcus pyogenes [1] = test: […] effective dose against Streptococcus pyogenes C203 when administered orally; format: functional; settings: po
Streptococcus pyogenes [2] = test: […] effective dose against Streptococcus pyogenes C203 when administered sc; format: functional
In short: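 Infected mice (S. pyogenes C203) were treated subcutaneously 1 and 5 h postinfection with 0.25 mL of antibiotic in 10% aqueous ethanol, with tartaric acid added when needed to dissolve it. A range of concentrations was given. The value is the ED50 expressed as mg/kg × 2.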

Streptococcus pyogenes [3] = test: In vivo effective dose against experimental infections in rodent caused by Streptococcus pyogenes C203 when administered sc; format: functional
Streptococcus pneumoniae = test: In vitro antimicrobial activity against Streptococcus pneumoniae; format: functional
[4] = system: Staphylococcus epidermidis; test: In vitro antimicrobial activity against Staphylococcus epidermidis EPI1; format: functional
Enterococcus faecium = test: In vitro antimicrobial activity against Streptococcus faecium X66; format: functional, streptococcus fae-cium
Streptococcus pyogenes [5] = test: (§1) In vitro antimicrobial activity against Streptococcus pyogenes C203; format: functional
Streptococcus pyogenes [6] = test: as §1; format: functional; remark: listed apart in the source
Streptococcus pyogenes [7] = test: In vivo effective dose against experimental infections in rodent caused by Streptococcus pyogenes C203 when administered orally; format: functional; settings: po

CC[C@H]1OC(=O)C[C@@H](O)[C@H](C)[C@@H](O[C@@H]2O[C@H](C)[C@@H](O[C@H]3C[C@@](C)(O)[C@@H](O)[C@H](C)O3)[C@H](N(C)C)[C@H]2O)[C@@H](CC=O)C[C@@H](C)C(=O)/C=C/C(C)=C/[C@@H]1CO[C@@H]1O[C@H](C)[C@@H](O)[C@@H](O)[C@H]1OC [MACROCIN]
MIC (Haemophilus influenzae): 16 µg/mL (≈ 17.7 µM)
MIC (Staphylococcus aureus): 0.5 µg/mL (≈ 0.554 µM)
ED50 (Streptococcus pyogenes [1]): > 80 mg/kg
ED50 (Streptococcus pyogenes [2]): < 1.2 mg/kg
ED50 (Streptococcus pyogenes [3]): 1.9 mg/kg
MIC (Streptococcus pneumoniae): 1 µg/mL (≈ 1.11 µM)
MIC [4]: 1 µg/mL (≈ 1.11 µM)
MIC (Enterococcus faecium): 2 µg/mL (≈ 2.22 µM)
MIC (Streptococcus pyogenes [5]): 0.25 µg/mL (≈ 0.277 µM)
MIC (Streptococcus pyogenes [6]): 0.25 µg/mL (≈ 0.277 µM)
ED50 (Streptococcus pyogenes [7]): 71 mg/kg
